# This is a sample that favours compounds with a hit; in the whole collection about 2.3% have one here.
# ASAP1 inh: blocks human ASAP1-stimulated Arf1 GTP hydrolysis | Q9ULH1 | GDP FP detection | inhibition, % at 16.5 µM | 360,000 compounds, 0.19% hits; in the data active = inhibition above about 25%;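 also: 0% = vehicle with enzyme and substrate and 100% = no enzyme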
# ARFGAP1 inhibitor: rat ARFGAP1 inhibition; Q62848; Arfgap1-stimulated ARF1 GTP hydrolysis, GDP FP detection; inhibition, % at 16.5 µM; 360,000 compounds, 0.26% hits;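 active = inhibition above a per-plate limit, mean inhibition of low control wells plus 3 SD, cut at about 25% in these data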;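 also: 0% = DMSO wells with enzyme and 100% = wells lacking Arfgap1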
# Target sequence (Q62848 1-136 limits assumed): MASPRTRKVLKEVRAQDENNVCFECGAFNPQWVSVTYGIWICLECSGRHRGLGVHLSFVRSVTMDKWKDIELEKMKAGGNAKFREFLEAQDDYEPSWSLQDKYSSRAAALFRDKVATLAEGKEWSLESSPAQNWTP
#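 Material: rat Arfgap1 catalytic domain, aa 1-136; also added: human ARF1(Δ1-17)-GTP substrate; compound dosing: one concentration, 16.5 µM, DMSO 1.26%; incubation: GTP hydrolysis reaction 2 h at 25 °C; measured by: Tracer-displacement fluorescence polarization with EDTA stop, 620/688 nm; evaluation: % inhibition from polarization; repeats: one replicate per compound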
# HGIII-sPLA2 inh: Blocks human group III sPLA2 activity; QFRET BODIPY PC-A2 liposome hydrolysis, fluorescence; 370,000 compounds, 0.56% hits; AID 743126; inhibition, % at 12.2 µM;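 active = inhibition above mean plus 3 SD of compounds lying within the high and low control bounds, cut at about 19% in these data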;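 also: 0% = median of test compound wells and 100% = no enzyme DMSO wells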
# Target sequence (Q9NZ20 whole entry, looked up): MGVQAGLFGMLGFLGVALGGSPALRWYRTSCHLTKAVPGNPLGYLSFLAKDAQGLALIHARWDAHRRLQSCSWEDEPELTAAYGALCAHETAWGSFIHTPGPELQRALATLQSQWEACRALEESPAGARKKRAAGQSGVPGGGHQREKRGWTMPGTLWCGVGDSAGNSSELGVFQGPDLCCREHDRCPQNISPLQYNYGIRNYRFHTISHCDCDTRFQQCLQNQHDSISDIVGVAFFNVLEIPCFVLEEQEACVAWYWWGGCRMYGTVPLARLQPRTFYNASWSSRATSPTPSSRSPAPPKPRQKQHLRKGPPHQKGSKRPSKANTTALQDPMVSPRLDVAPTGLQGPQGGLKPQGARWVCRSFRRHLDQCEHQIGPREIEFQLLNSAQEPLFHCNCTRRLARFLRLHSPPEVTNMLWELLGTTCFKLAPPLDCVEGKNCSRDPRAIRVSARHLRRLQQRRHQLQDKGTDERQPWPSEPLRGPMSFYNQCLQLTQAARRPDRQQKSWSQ
# SKKanGAS inh: SKKanGAS growth inhibition; S. pyogenes SKKanGAS, kanamycin growth, BacTiter-Glo, 6 h; inhibition, % at 7.5 µM; 300,000 compounds, 1.3% hits;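 active = mean replicate score, as percent of positive control median, at least 50; inconclusive = mean below 50 but one replicate at or above 50; inactive = mean and every replicate below 50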;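 also: strain carries kanamycin resistance gene driven by streptokinase promoter and grows in 40 µg/ml kanamycin; loss of luminescence reflects streptokinase promoter inhibition or plain growth inhibition; 0% = median of DMSO wells and 100% = positive control at its reference dose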
# Calb FLC: affects C. albicans growth with fluconazole; C. albicans CaCi-2 + fluconazole, Alamar Blue growth, 48 h; growth inhibition, % (concentration not given with the values); 300,000 compounds, 0.57% hits; AID 1979;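 active = growth inhibition above about 58% in most replicates, limit read from the data, passing the limit was not always enough; inconclusive = exactly half the replicates above a set limit; inactive = most replicates below a set limit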;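 also: all wells also contain fluconazole at 8 µg/ml as a sub-toxic cotreatment; 0% = median of DMSO wells and 100% = median of geldanamycin control wells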
# hGIII sPLA2 conf: human GIII-sPLA2 inhibition, confirmation; inhibition, % at 12.2 µM; shares compounds with HGIII-sPLA2 inh; 2,000 compounds, 34% hits; recombinant hGIII-sPLA2, BODIPY PC-A2 QFRET fluorescence;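 active = mean inhibition across triplicates above the hit cutoff set in the earlier primary screen, cut at about 19% in these data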;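 also: 0% = enzyme with DMSO and 100% = DMSO wells lacking enzyme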
# BODIPY interf: optically interferes with 535nm fluorescence in sPLA2 counter-screen; shares compounds with HGIII-sPLA2 inh; AID 743282; 2,000 compounds, 8.5% hits; inhibition, % at 12.2 µM; BODIPY FL product fluorescence interference, QFRET;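 active = average inhibition above the solvent-only control mean plus 3 SD, cut at about 6% in these data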;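 also: 0% = DMSO with substrate plus product and 100% = DMSO with substrate alone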
# 535nm interf DR: counter-screen for HGIII-sPLA2 inhibitors: 535nm fluorescence interference, dose response | shares compounds with HGIII-sPLA2 inh | IC50, µM | 240 tested, under 10 active | BODIPY FL product fluorescence interference, cell-free | AID 743455;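 active = IC50 at or below 10 µM; inactive = IC50 above 10 µM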
# Numbers without * were called inactive; ? = inconclusive; / = not tested or not shown; ! = not active in a repeat.
SMILES,ASAP1 inh,ARFGAP1 inhibitor,HGIII-sPLA2 inh,SKKanGAS inh,Calb FLC,hGIII sPLA2 conf,BODIPY interf,others
CC(=O)Nc1ccc(Oc2nc(-c3ccccn3)nc3ccccc23)cc1,-14,-11,5,3,-2,/,/,
CC1CC(C)(C)NC(=S)N1CC(=O)NCc1ccccc1Cl (stereo unspecified),-10,6,30*,-5,4,9,1,
COc1cc2c(cc1OC)C(c1ccccc1N)=NCC2,2,6,-5,-2,-19,/,/,
CN(Cc1ccccc1F)C(=O)C1CCCN(c2ncccn2)C1 (stereo unspecified),/,/,10,/,/,/,/,
CCCOC(=O)CCCCC1SCC(NC(=O)OC)C1NC(=O)OC (stereo unspecified),9,9,20*,-4,-7,-2,-9,
O=C(N1CCOCC1)C12CC3CC(C1)CC(n1cnc(Cl)n1)(C3)C2,1,-5,21*,-6,-8,1,-3,
O=C1c2ccccc2C(=O)N1CCSc1ncn[nH]1,8,-12,-1,2,2,/,/,
O=C(OCc1ccccc1)C1=NNC2C(=O)N(c3ccccc3)C(=O)C12 (stereo unspecified),24,16,23*,-3,6,1,-3,
CC(C)c1ccccc1NC(=S)NCC1(N(C)C)CCCCC1,-7,-2,20*,0,-11,26*,-8,
COc1cccc(C(=O)N[C@@H](Cc2cccnc2)C(=O)N2CCC[C@H]2C(=O)NC2CCCC2)c1,1,-1,4,/,/,/,/,
O=c1c2ccccc2[nH]c(=S)n1Cc1cccnc1,-4,7,20*,-7,1,11,-5,
Nn1c(SCC(=O)Nc2ccccc2-c2ccccc2)nnc1-c1cc(-c2ccccc2)n[nH]1,/,/,5,/,/,/,/,
Cc1ccc(NC(=S)NNC(=O)CSc2nc3ccccc3c(=O)n2-c2ccc(Cl)cc2)cc1,/,/,29*,/,/,24*,2,
Cc1ccc(S(=O)(=O)N2CCCC(N3CCOCC3)C2)cc1Cl (stereo unspecified),4,15,19*,0,-4,-2,-10,
Cc1cccc(OCC(=O)Nc2cccc(C(=O)Nc3ccccc3C(=O)O)c2)c1,3,7,-36,32,26,/,/,
N=C(N)SCc1nc2ccccn2c1Br,-4,-7,30*,3,-4,5,-4,
Cc1cccc(NC(=S)NNC(=O)c2csc(C)c2)c1,1,5,27*,2,0,38*,0,535nm interf DR=>122
COc1ccccc1NC(=S)NC(=O)c1ccc(-c2ccc(Cl)cc2)o1,6,14,1,-13,4,/,/,
CCN(CC)C(=O)/C=C/c1ccccc1,-2,9,20*,/,/,-3,-4,
O=C(Cc1ccccc1F)N1CCC(n2nnc3ncccc32)CC1,/,/,14,/,/,/,/,
CC(C)Cc1c2c([nH]c(=S)c1C#N)CCCC2,6,-10,20*,-6,18,30*,2,535nm interf DR=>122
COc1ccc(Sc2cccc3c2S(=O)(=O)N([C@H](C)c2ccccc2)C[C@@H](COCc2ccccc2)O3)cc1OC,6,5,-6,/,/,/,/,
c1ccc(C2(CN3CCNC[C@H]3Cc3cccc4ccccc34)CC2)cc1,8,20,23*,9,11,6,-40,
COc1ccccc1C1Nc2cccc3cccc(c23)N1,2,-2,21*,2,47,34*,12*,
Cn1nc(C(=O)NNC(=O)c2cccc(Cl)c2)c2ccccc2c1=O,-6,-9,6,/,/,/,/,
SMILES,ASAP1 inh,ARFGAP1 inhibitor,HGIII-sPLA2 inh,SKKanGAS inh,Calb FLC,hGIII sPLA2 conf,BODIPY interf,others
CC(C)(C)[C@@H]1/C(=C/C2CC2)N2C(=O)C[C@@H](c3ccccc3)N=C2N1Cc1ccc2c(c1)OCO2,/,/,6,/,/,/,/,
CCn1c(NC(=S)Nc2ccccc2)nc2ccccc21,-5,-2,23*,35,6,24*,3,
O=c1c2ccccc2n(Cc2ccco2)n1[C@@H](Cc1ccccc1)Cn1cc(C2CCCC2)nn1,/,/,7,/,/,/,/,
CC(C)(C)c1ccc(S(=O)(=O)N2CCC(C(=O)NCCC3=CCCCC3)CC2)cc1,/,/,-7,/,/,/,/,
CCCC(=O)NC(c1ccccc1Cl)c1ccc2cccnc2c1O (stereo unspecified),1,-9,30*,18,83*,26*,1,
Cc1cc(NS(C)(=O)=O)c(=O)n(Cc2cccc(C(F)(F)F)c2)c1,-13,-9,21*,/,/,17,-7,
COc1cccc(-n2nnnc2SCC(=O)Nc2ccccc2OC)c1,0,0,-10,6,-3,/,/,
CC(NC(=O)/C(C#N)=C/c1ccco1)c1ccccc1 (stereo unspecified),-15,17,20*,3,-1,0,-3,
COc1ccc(N2CC(C(=O)N/N=C/c3ccc([N+](=O)[O-])cc3)CC2=O)cc1 (stereo unspecified),-14,2,-3,7,-6,/,/,
O=C1CC2c3cc(-c4cc5ccccc5o4)ccc3CCN2C(=O)CN1Cc1ccccc1 (stereo unspecified),16,-2,-18,/,/,/,/,
c1ccc(Nc2nc(-c3ccncc3)nc3ccccc23)cc1,-6,8,1,-9,?,/,/,
O=C1c2ccccc2C(=O)N1CCSc1n[nH]c(=S)s1,-2,-7,20*,2,8,25*,5,
Cc1cc(N2CCN(C(=O)Oc3ccc(C(F)(F)F)cc3)CC2)c2ccccc2n1,/,/,-5,/,/,/,/,
CCn1c(-c2csc3ccccc23)n[nH]c1=S,-2,7,24*,-3,30,22*,1,
O[C@H](COc1cccc(Br)c1)CN1CCC(C(O)(c2ccccc2)c2ccccc2)CC1,/,/,-13,/,/,/,/,
Cc1ccc(-n2c(SCC(=O)c3ccc(Br)cc3)nnc2-c2ccncc2)cc1,/,/,-47,/,/,/,/,
CC1=C(C(=O)N(C)C)CC(CC(=O)NC2CCCCC2)C(=O)N1CCCN1CCCC1=O (stereo unspecified),-6,0,21*,/,/,0,-8,
CCCn1c(NC(=S)Nc2ccccc2)nc2ccccc21,-2,10,37*,4,-4,48*,6,535nm interf DR=>122
Cc1ccc(C)c(NC(=O)NNC(=O)c2cc3ccccc3cc2O)c1,-4,4,22*,6,-1,22*,3,
Cc1ccc(O)c(NC(=S)NC(=O)C(C)C)c1,-3,-6,21*,-7,-1,11,-5,
CC(C)CNC(=O)COc1ccc2c3c(c(=O)oc2c1)CCC3,6,16,21*,3,11,-2,-5,
COC(=O)[C@]12C[C@H](CC(=O)NCc3cccs3)C(=O)N(Cc3cccc4ccccc34)C1=C[C@H](C(C)(C)C)O[C@@H]2C,/,/,-15,/,/,/,/,
